Assay results reported in ChEMBL document CHEMBL4732111, “A greener protocol for the synthesis of phosphorochalcogenoates: Antioxidant and free radical scavenging activities” (Eur J Med Chem, 2021).

Columns and labels:
[1] = test system: Brain; experiment: Antioxidant activity in Swiss mouse brain cerebral tissue assessed as inhibition of SNP-induced lipid peroxidation by measuring TBARS level at 10 uM incubated for 1 hr relative to control; format: functional, tissue-based; design: scale not given: the % may be the effect or the level left
In short: (§1)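 Whole brain of male adult Swiss mice homogenized in cold 50 mM Tris-HCl pH 7.4 (1/5 w/v) and spun 2400 g, 10 min, 4 °C; supernatant S1 used. Peroxidation induced with sodium nitroprusside in the presence of compound. Then SDS 8.1%, TBA 0.8% and acetic acid/HCl pH 3.4 added, heated 95 °C for 2 h; MDA measured as marker. Trolox 10 µM as positive control. n = 3; one-way ANOVA with Tukey versus induced.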

[2] = test system: Brain; experiment: Antioxidant activity in Swiss mouse brain cerebral tissue assessed as inhibition of sodium azide-induced reactive species production by measuring fluorescence unit at 10 uM by DCHF-DA dye based spectrofluorimetric method (reference value: 139 +/- 26.8 U); format: functional
[3] = Antioxidant activity assessed as ferric ion reducing activity by measuring absorbance at 10 uM measured after 40 mins by FRAP assay (reference value: 0.11 +/- 0.02); format: functional
In short: (§2)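 Compounds at 10–500 µM mixed with FRAP reagent (FeCl3, triazine and sodium acetate buffer pH 3.2; 10:1:1). Incubated 40 min at 37 °C in the dark; absorbance reported. Vehicle and Trolox 10 µM as controls. Mean ± SEM, n = 3; one-way ANOVA with Tukey versus vehicle.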

[4] = Antioxidant activity assessed as DPPH radical scavenging activity at 10 uM incubated for 30 mins under dark condition relative to control; format: functional
In short: (§3)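 Compounds at 10–500 µM mixed with ethanolic DPPH solution. Incubated 30 min at 30 °C in the dark, then absorbance read at 517 nm. Scavenging expressed as percent relative to vehicle; Trolox 10 µM as positive control. Mean ± SEM, n = 3; one-way ANOVA with Tukey.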

[5] = Antioxidant activity assessed as ABTS radical scavenging activity at 10 uM relative to control; format: functional
In short: (§4)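 Compounds at 10–500 µM mixed with ABTS•+ solution; scavenging read as fall in absorbance at 734 nm, expressed as percent scavenging relative to vehicle. Trolox 10 µM as positive control. Mean ± SEM, n = 3; one-way ANOVA with Tukey.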

[6] = Stability of compound exposed to blue LED light using DCM as solvent assessed as parent compound remaining measured after 2 hrs by 31P-[1H] NMR spectroscopy; format: physicochemical; conditions: DCM solution exposed to blue LED light, read-out: Stabilty
[7] = Drug metabolism in TsOH assessed as tetraethyl diphosphate formation measured after 2 hrs by 31P-[1H] NMR spectroscopy
[8] = test system: Brain; experiment: Antioxidant activity in Swiss mouse brain cerebral tissue assessed as inhibition of SNP-induced lipid peroxidation by measuring TBARS level at 50 uM incubated for 1 hr relative to control; format: functional, tissue-based; design: scale not given: the % may be the effect or the level left; in short: as §1
[9] = test system: Brain; experiment: Antioxidant activity in Swiss mouse brain cerebral tissue assessed as inhibition of SNP-induced lipid peroxidation by measuring TBARS level at 100 uM incubated for 1 hr relative to control; format: functional, tissue-based; design: scale not given: the % may be the effect or the level left; in short: as §1
[10] = test system: Brain; experiment: Antioxidant activity in Swiss mouse brain cerebral tissue assessed as inhibition of SNP-induced lipid peroxidation by measuring TBARS level at 500 uM incubated for 1 hr relative to control; format: functional, tissue-based; design: scale not given: the % may be the effect or the level left; in short: as §1
[11] = Antioxidant activity assessed as ferric ion reducing activity by measuring absorbance at 50 uM measured after 40 mins by FRAP assay (reference value: 0.11 +/- 0.02); format: functional; in short: as §2
[12] = Antioxidant activity assessed as ferric ion reducing activity by measuring absorbance at 100 uM measured after 40 mins by FRAP assay (reference value: 0.11 +/- 0.02); format: functional; in short: as §2
[13] = Antioxidant activity assessed as ferric ion reducing activity by measuring absorbance at 500 uM measured after 40 mins by FRAP assay (reference value: 0.11 +/- 0.02); format: functional; in short: as §2
[14] = Antioxidant activity assessed as DPPH radical scavenging activity at 50 uM incubated for 30 mins under dark condition relative to control; format: functional; in short: as §3
[15] = Antioxidant activity assessed as DPPH radical scavenging activity at 100 uM incubated for 30 mins under dark condition relative to control; format: functional; in short: as §3
[16] = Antioxidant activity assessed as DPPH radical scavenging activity at 500 uM incubated for 30 mins under dark condition relative to control; format: functional; in short: as §3
[17] = Antioxidant activity assessed as ABTS radical scavenging activity at 50 uM relative to control; format: functional; in short: as §4
[18] = Ex vivo antioxidant activity in Swiss mouse assessed as inhibition of canola oil-induced lipid peroxidation in brain by measuring TBARS level at 10 mg/kg, ig measured after 30 mins (reference value: 91.91 +/- 9.38 /g); format: functional; conditions: 0.5 h
[19] = Ex vivo antioxidant activity in Swiss mouse assessed as inhibition of canola oil-induced lipid peroxidation in liver by measuring TBARS level at 10 mg/kg, ig measured after 30 mins (reference value: 271.5 +/- 43.88 /g); format: functional; conditions: 0.5 h
[20] = Ex vivo antioxidant activity in Swiss mouse assessed as inhibition of canola oil-induced lipid peroxidation in kidney by measuring TBARS level at 10 mg/kg, ig measured after 30 mins (reference value: 438.20 +/- 27.59 /g); format: functional; conditions: 0.5 h
[21] = Ex vivo antioxidant activity in Swiss mouse assessed as inhibition of canola oil-induced glutathione peroxidase activity in brain by measuring oxidation of NADPH at 10 mg/kg, ig measured after 30 mins by spectrophotometric method (reference value: 12.8 +/- 2.28 nmol/g); format: functional; conditions: 0.5 h
In short: (§5)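 Swiss mice dosed orally at 10 mg/kg (vehicle canola oil); brain S1 prepared 30 min later. SOD measured as inhibition of epinephrine autoxidation in Na2CO3 50 mM pH 10.3 at 480 nm, one unit = 50% inhibition at 26 °C. GPx measured as NADPH decay coupled to glutathione reductase with H2O2 and GSH. Mean ± SEM, 6 mice per group; Student's t-test.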

[22] = Ex vivo antioxidant activity in Swiss mouse assessed as inhibition of canola oil-induced superoxide dismutase activity in brain by measuring SOD activity at 10 mg/kg, ig measured after 30 mins by spectrophotometric method (reference value: 25.44 +/- 4.12 U/min); format: functional; conditions: 0.5 h; in short: as §5
[23] = Toxicity in Swiss mouse assessed as change in plasma urea level at 10 mg/kg, ig measured after 30 mins (reference value: 90.31 +/- 0.74 mg/dl); format: organism-based; conditions: in vivo, po, 0.5 h
In short: (§6)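 Swiss mice dosed intragastrically at 10 mg/kg (control canola oil 10 mL/kg). After 30 min, blood taken by heart puncture into heparin under light isoflurane anesthesia. Plasma obtained at 200 g for 10 min, hemolyzed samples discarded. ALT, AST, urea and creatinine measured with commercial kits. 5–6 mice per group; Student's t-test.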

[24] = Toxicity in Swiss mouse assessed as change in plasma creatinine level at 10 mg/kg, ig measured after 30 mins (reference value: 1.77 +/- 0.05 mg/dl); format: organism-based; conditions: in vivo, po, 0.5 h; in short: as §6
[25] = Toxicity in Swiss mouse assessed as change in plasma AST level at 10 mg/kg, ig measured after 30 mins (reference value: 148 +/- 8.08 […]); format: organism-based; conditions: in vivo, po, 0.5 h; in short: as §6
[26] = Toxicity in Swiss mouse assessed as change in plasma ALT level at 10 mg/kg, ig measured after 30 mins (reference value: 110.90 +/- 12.4 IU/L); format: organism-based; conditions: in vivo, po, 0.5 h; in short: as §6
[27] = test system: Brain; experiment: Antioxidant activity in Swiss mouse brain cerebral tissue assessed as inhibition of sodium azide-induced reactive species production by measuring fluorescence unit at 50 uM by DCHF-DA dye based spectrofluorimetric method (reference value: 139 +/- 26.8 U); format: functional
[28] = test system: Brain; experiment: Antioxidant activity in Swiss mouse brain cerebral tissue assessed as inhibition of sodium azide-induced reactive species production by measuring fluorescence unit at 100 uM by DCHF-DA dye based spectrofluorimetric method (reference value: 139 +/- 26.8 U); format: functional
[29] = test system: Brain; experiment: Antioxidant activity in Swiss mouse brain cerebral tissue assessed as inhibition of sodium azide-induced reactive species production by measuring fluorescence unit at 500 uM by DCHF-DA dye based spectrofluorimetric method (reference value: 139 +/- 26.8 U); format: functional
[30] = Antioxidant activity assessed as ABTS radical scavenging activity at 100 uM relative to control; format: functional; in short: as §4
[31] = Stability of compound in Na2CO3 measured after 24 hrs; format: physicochemical
[32] = Stability of compound exposed to blue LED light using DMSO as solvent measured after 24 hrs; format: physicochemical
[33] = Stability of compound exposed to blue LED light using DCM as solvent measured after 24 hrs; format: physicochemical
[34] = Stability of compound exposed to blue LED light using EtOH as solvent measured after 24 hrs; format: physicochemical
[35] = Stability of compound in TsOH measured after 24 hrs; format: physicochemical
[36] = Antioxidant activity assessed as ABTS radical scavenging activity at 500 uM relative to control; format: functional; in short: as §4

Compound | Activity [1] | Activity [2] | Activity [3] | Activity [4] | Activity [5] | Activity [11] | Activity [12] | Activity [13] | Activity [14] | Activity [15] | Activity [16] | Activity [17] | Activity [18] | Activity [19] | Activity [20] | Activity [21] | Activity [22] | Activity [23] | Activity [24] | Activity [25] | other results
Cc1c(C)c2c(c(C)c1O)CCC(C)(C(=O)O)O2 (stereo not given) [TROLOX] | 29.8% | 99 U | 0.39 | 93.5% | 94.3% | – | – | – | – | – | – | – | – | – | – | – | – | – | – | – | –
CCOP(=O)(OCC)[Te]c1ccccc1 | – | – | – | – | – | – | – | – | – | – | – | – | – | – | – | – | – | – | – | – | remaining at 2 h [6]: 20%; Drug metabolism [7]: Metabolite detected
COP(=O)(OC)[Se]c1ccccc1 | 84.7% | 71.5 U | 0.11 | 5.53% | 5.02% | 0.12 | 0.12 | 0.16 | 7.83% | 4.68% | 21.9% | 10.3% | 87.34 g⁻¹ | 326 g⁻¹ | 676.6 g⁻¹ | 7.18 nmol/g | 25.94 U/min | 80.3 mg/dL | 1.78 mg/dL | 151.2 IU/L | Activity [8]: 80.6%; Activity [9]: 85.9%; Activity [10]: 79.8%; Activity [26]: 117.4 IU/L
COP(=O)(OC)[Se]c1ccc(C)cc1 | 73% | 70.3 U | 0.14 | 12.2% | 11.5% | 0.17 | 0.17 | 0.29 | 6.83% | 9.87% | 3.62% | 12.5% | 54.79 g⁻¹ | 199.9 g⁻¹ | 455.4 g⁻¹ | 7.48 nmol/g | 7.37 U/min | 80.24 mg/dL | 1.96 mg/dL | 147.4 IU/L | Activity [27]: 84.9 U; Activity [28]: 70.1 U; Activity [29]: 62.7 U; Activity [30]: 29.9%; Activity [26]: 119 IU/L
CCOP(=O)(OCC)[Se]c1ccccc1 | – | – | – | – | – | – | – | – | – | – | – | – | – | – | – | – | – | – | – | – | Stabilty [31]: Stable; Stabilty [32]: Stable; Stabilty [33]: Stable; Stabilty [34]: Stable; Stabilty [35]: Stable
COc1ccc([Se]P(=O)(OC)OC)cc1 | 87.6% | 94 U | 0.16 | 3.72% | 6.76% | 0.16 | 0.19 | 0.26 | 6.95% | 11.9% | 19.1% | 8.6% | 64.64 g⁻¹ | 280.8 g⁻¹ | 422.5 g⁻¹ | 4.98 nmol/g | 13.47 U/min | 74.39 mg/dL | 2.36 mg/dL | 151 IU/L | Activity [8]: 78.6%; Activity [9]: 78.1%; Activity [10]: 58%; Activity [27]: 94.1 U; Activity [28]: 67.2 U; Activity [30]: 6.91%; Activity [36]: 19.8%; Activity [26]: 119.5 IU/L
O=P(OCc1ccccc1)(OCc1ccccc1)[Se]c1ccccc1 | 59.5% | 61.7 U | 0.16 | 2.19% | 3.85% | 0.23 | 0.4 | 1.02 | 3.94% | 3.72% | 5.04% | 3.06% | 83 g⁻¹ | 263.8 g⁻¹ | 580.5 g⁻¹ | 6.39 nmol/g | 17.54 U/min | 98.59 mg/dL | 1.52 mg/dL | 155.3 IU/L | Activity [30]: 1.86%; Activity [36]: 12.4%; Activity [26]: 138.1 IU/L
CCCCOP(=O)(OCCCC)[Se]c1ccccc1 | 79.3% | 98.3 U | 0.11 | 6.14% | 1.92% | 0.15 | 0.15 | 0.3 | 18.4% | 12.2% | 7.38% | 8.76% | 87.71 g⁻¹ | 249.4 g⁻¹ | 371 g⁻¹ | 5.5 nmol/g | 23.85 U/min | 105 mg/dL | 1.75 mg/dL | 159.3 IU/L | Activity [8]: 83.8%; Activity [9]: 90.4%; Activity [10]: 57%; Activity [27]: 76.1 U; Activity [28]: 61.4 U; Activity [30]: 3.84%; Activity [36]: 2.34%; Activity [26]: 140 IU/L
